Measured values from the array DNA melting data of Ke et al. (doi:10.1101/2024.01.08.574731).

Tests used:
[1] = folding enthalpy; higher = less favourable; fluorescence melt of hairpins on a sequencing array, two-state fit; conditions: sodium 0.088 M
Method in brief: (§1)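 Library hairpins on a sequenced MiSeq flow cell carried annealed Cy3 and quencher oligos, and their Cy3 fluorescence was imaged in 50 mM Na-HEPES pH 8.0 with 25 mM NaCl, in 2.5 °C steps up to 60 °C. Signals were normalised to Cy3 before quenching and to control constructs. Melting temperature and folding enthalpy were obtained from bootstrapped two-state fits, combined by inverse-variance weighting across four replicates, and the fitted temperatures were then raised by 9.35 °C to match UV melts.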

[2] = melting temperature; fluorescence melt of hairpins on a sequencing array, two-state fit, raised by 9.35 °C to match UV melts; conditions: sodium 0.088 M
Method in brief: as §1

Sequence | folding enthalpy [1] [kcal/mol] | Tm [2] [°C]
GCGAAGCGAAAGCTAAGC ((..(((....)))..)) | -16.5 | 54.4
GCAATATCGAAAGATTGC (((..(((....)))))) | -25.5 | 39.5
GGTCGGACGAAAGTCACC (((..(((....)))))) | -12.7 | 30.6
GCGAGATGTCGC ((((....)))) | -19.1 | 49.4
GCGAAGCATCGC ((((....)))) | -8.14 | 59.5
GTAGCAGGAAACTGTTAC (((.(((....))).))) | -30.4 | 40.5
GGGGACCGAAAGGTTCCC (((.(((....))).))) | -43.5 | 66.3
GCCCCACCGAAAGGTGGC (((..(((....)))))) | -4.81 | 40.7
GGATCGCCGAAAGGCTCC (((..(((....)))))) | -11 | 30.4
GAGTGCGAAAGCACACTC ((((((....)))..))) | -12.6 | 58.6
GTGTGTGGAAACATACGC (.((.((....)).)).) | -29.4 | 47
GTAGTACGAAAGTATAC (((.(((....)))))) | -17.1 | 32
GACCTGGGAAACCAAGTC (((.(((....))).))) | -29.7 | 33.4
GCTCACGAAAGTGATAGC ((((((....)))..))) | -17.4 | 47.4
GTGCCACGAAAGTGACAC (((.(((....))).))) | -40.9 | 56.5
GTCCACGAAAGTGTAGAC ((((((....)))..))) | -20.1 | 38.9
GTATCACGAAAGTGTTAC (((.(((....))).))) | -25.8 | 42.3
GATCATCTGATGATC ((((((...)))))) | -37.5 | 46.3
GACGGGCGAAAGCCAGTC (((.(((....))).))) | -21.7 | 67.9
GATAAACGAAAGTTAATC (((.(((....))).))) | -16 | 34.4
GGCATTCGAAAGAAAGCC (((.(((....))).))) | -40.4 | 50.5
GTTCATGGAAACATGAGC (.(((((....))))).) | -23.4 | 43.9
ACCATGAAAATGGT (((((....))))) | -20.3 | 46.6

Sequence | folding enthalpy [1] [kcal/mol] | Tm [2] [°C]
GTACTTCCGAAAGGATAC (((..(((....)))))) | -10.3 | 24.9
GTCGTCCGAAAGGATGAC (((.(((....))).))) | -54.4 | 62.1
GCGCGGCGAAAGCGACGC (((..((....))..))) | -15.2 | 63.2
GATCACGCGTGTGATC ((((((....)))))) | -38.7 | 56.5
GTGTTGGCGAAAGCCCAC (((..(((....)))))) | -15.6 | 47
GTCGATGGAAACATTGGC (.(.(((....))).).) | -29.2 | 35.1
GATCGAGCCGTCGATC ((((((....)))))) | -34.8 | 54.4
GGGCTCGAAAGAGCACCC ((((((....)))..))) | -12.2 | 58.1
GATCCGACGAAAGTCATC (((..(((....)))))) | -9.01 | 25.9
GTCGACGGAAACGTTGGC (.(.(((....))).).) | -24.6 | 46.2
GCGCCCCGAAAGGGCCGC (((.(((....))).))) | -19.8 | 61.2
GTATACGAAAGTATGTAC ((((((....)))..))) | -12.4 | 30.6
GCTGTGTCGAAAGACAGC (((..(((....)))))) | -17.3 | 48.9
GCAAACGGAAACGCTTGC ((((.((....)).)))) | -35.1 | 47.6
GTAACCGGAAACGGTTGC (.(((((....))))).) | -31.8 | 53.1
GGGGATGGAAACGTTCCC (((.(.(....).).))) | -30 | 39
GGCTTGGCGAAAGCCGCC (((..(((....)))))) | -16.6 | 68.8
GGCGTCGAAAGACTTGCC ((((((....)))..))) | -24.6 | 48.9
GTGACGGGAAACCGTTGC (..((((....))))..) | -17.6 | 45.4
GTCGAAGGAAACTCCGAC ((((.((....)).)))) | -27.6 | 42.1
GATTCAGGAAACTGAACC (.(((((....))))).) | -17.4 | 31.4
GCCCGCGAAAGCGGTGGC ((((((....)))..))) | -12.2 | 57.7
GCGGCTTTCCGC ((((....)))) | -25 | 56.6

Sequence | folding enthalpy [1] [kcal/mol] | Tm [2] [°C]
GCTGTGCGAAAGCCAAGC (((..((....))..))) | -19.2 | 46.2
GCTGTGGGAAACCACGGC ((.((((....)))).)) | -36.2 | 58.8
GTGCCAGGAAACTGGTGC (..((((....))))..) | -26.2 | 48
GGCTGTCGAAAGACTGCC (((.(((....))).))) | -41.2 | 63
GTTGTAGGAAACTATGAC ((..(((....)))..)) | -14.1 | 26.6
GTAGAGGGAAACCTTTAC (((.(((....))).))) | -28.7 | 31
GATCCCCAGTGGGATC ((((((....)))))) | -43.5 | 59.1
GTCTATGGAAACATAGGC (.(((((....))))).) | -30.7 | 44
GTCTGCGAAAGCAACGAC ((((((....)))..))) | -13.1 | 44.9
GTGTAAGGAAACTTGCAC (((.(((....))).))) | -31 | 45.1
GCCAGGTCGAAAGACGGC (((..(((....)))))) | -34.7 | 53.4
GATGAACGAAAGTTAATC (((.(((....))).))) | -23.7 | 38.6
GTCTTCCGAAAGGAGGAC (((.(((....))).))) | -38.2 | 54.5
GAGTTGCGAAAGCAGCTC (((.(((....))).))) | -32.4 | 62.1
GAGAATGGAAACGTTCTC (((((.(....).))))) | -33.9 | 42.9
GTACCCACGAAAGTGTAC (((..(((....)))))) | -11.5 | 26.2
GCTTCTGAAAAGAAGC ((((((....)))))) | -31.9 | 60
GATCTATCCATAGATC ((((((....)))))) | -38.1 | 46.5
GAAGTAGGAAACTACTTC (((((((....))))))) | -42.6 | 52.5
GCTGAACGAAAGTTGAGC (((.(((....))).))) | -31.4 | 48.7
GCCTTGCGAAAGCTGGGC (((..((....))..))) | -25.9 | 62.6
CGGGCGGAAACGCTCCG ((((((....))).))) | -26.4 | 54.2
GCACCGCGAAAGCGATGC (((.(((....))).))) | -43.6 | 57.4

Sequence | folding enthalpy [1] [kcal/mol] | Tm [2] [°C]
GGGGACGAAAGTCTCCC ((((((....))).))) | -23.9 | 60
GCGGGTTCGAAAGAACGC (((..(((....)))))) | -12.3 | 45.5
GAAAAGCGAAAGCTGTTC (((.(((....))).))) | -18 | 44.9
GCAGGACGAAAGTCGTGC (((.(((....))).))) | -42.8 | 62.6
GATCGTGGAACGATC ((((((...)))))) | -35.7 | 66.8
GCACGAGGAAACCCGTAC (.(((.(....).))).) | -6.61 | 21.9
CGTACGGAAACGTTTACG ((((((....)))..))) | -16 | 37.3
GGTACCGAAAGGTAAACC ((((((....)))..))) | -16.2 | 40.5
GCAATGCGAAAGCATGGC ((.((((....)))).)) | -34 | 65.2
GCCGTCGGAAACGATGGC (((.(((....))).))) | -41.1 | 65.5
GCCTCCGAAAGGACCGGC ((((((....)))..))) | -25 | 43.1
GAGTGTGGAAACGTACTC ((((..(....)..)))) | -22.9 | 35.5
GCGGCGCGAAAGCGATGC ((..(((....)))..)) | -38.6 | 69.1
GCTCGGTCGAAAGACAGC (((..(((....)))))) | -12.3 | 41.2
GATCTTGTCCAAGATC ((((((....)))))) | -34.2 | 50.1
GATCGCACATGCGATC ((((((....)))))) | -39.8 | 68.3
GTGCATGGAAACACGCAC ((((.((....)).)))) | -34.6 | 47.7
GTATTCGAAAGAATAC ((((((....)))))) | -35.7 | 54.6
GTCATGCCGAAAGGCGAC (((..(((....)))))) | -12.3 | 41.3
GACAACGAAAGTTCGGTC ((((((....)))..))) | -17.7 | 30.7
GATCTAGACATAGATC ((((((....)))))) | -35 | 47.9
GCGCTTGGAAACAGGTGC ((.(.((....)).).)) | -28.5 | 40.6
GCTATGGAAACATAGC ((((((....)))))) | -35.4 | 55.6
